Test results: ChEMBL document CHEMBL1138661, “Design, synthesis, and structure-activity relationship studies of 3,4,6-triphenylpyran-2-ones as selective cyclooxygenase-2 inhibitors” (J Med Chem, 2004)

Assays:
[1] = molecular target: T1, Prostaglandin G/H synthase 1 (Ovis aries, UniProt P05979); experiment: Inhibition of ovine Prostaglandin G/H synthase 1
T1 sequence (P05979 whole entry): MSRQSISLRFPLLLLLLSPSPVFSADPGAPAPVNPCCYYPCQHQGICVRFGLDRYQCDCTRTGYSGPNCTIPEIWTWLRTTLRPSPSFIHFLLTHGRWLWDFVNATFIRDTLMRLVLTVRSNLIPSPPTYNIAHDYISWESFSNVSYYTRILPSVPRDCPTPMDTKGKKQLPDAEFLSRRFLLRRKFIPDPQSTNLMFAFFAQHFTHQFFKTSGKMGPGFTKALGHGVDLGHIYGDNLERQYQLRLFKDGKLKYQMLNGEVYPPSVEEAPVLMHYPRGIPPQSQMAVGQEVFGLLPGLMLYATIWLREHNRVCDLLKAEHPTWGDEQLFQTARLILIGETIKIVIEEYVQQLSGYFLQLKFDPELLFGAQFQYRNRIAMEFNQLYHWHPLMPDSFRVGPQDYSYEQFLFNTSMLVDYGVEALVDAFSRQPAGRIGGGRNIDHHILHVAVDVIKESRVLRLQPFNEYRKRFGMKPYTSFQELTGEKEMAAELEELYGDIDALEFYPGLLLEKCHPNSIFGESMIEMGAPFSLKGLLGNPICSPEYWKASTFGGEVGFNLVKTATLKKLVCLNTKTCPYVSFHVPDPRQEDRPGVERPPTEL
Procedure, shortened: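 Ovine COX-1 with heme in 0.1 M Tris-HCl pH 8.0, 5 mM EDTA, 2 mM phenol. Test drug from DMSO stock at 0.001–100 μM final, preincubated 5 min at 37 °C. Arachidonic acid added, stopped with 1 M HCl after 2 min. IC50 from concentration–inhibition curve, duplicate determinations.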

Rattus norvegicus [2] = species on record: Rattus norvegicus; experiment: Percent inhibition of analgesic activity in a rat model 4% NaCl-induced abdominal constriction assay at 30 min; type: functional, Abdomen
Procedure, shortened: (§1)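 Male Sprague-Dawley rats given test compound orally at 5 mg/kg. Writhing (abdominal constriction) induced by 4% NaCl. Inhibition of writhing scored at 30 or 60 min after dosing. Mean ± SEM, n = 4-6.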

[3] = molecular target: T2, Prostaglandin G/H synthase 2 (Rattus norvegicus) (UniProt P35355)
T2 sequence (whole entry): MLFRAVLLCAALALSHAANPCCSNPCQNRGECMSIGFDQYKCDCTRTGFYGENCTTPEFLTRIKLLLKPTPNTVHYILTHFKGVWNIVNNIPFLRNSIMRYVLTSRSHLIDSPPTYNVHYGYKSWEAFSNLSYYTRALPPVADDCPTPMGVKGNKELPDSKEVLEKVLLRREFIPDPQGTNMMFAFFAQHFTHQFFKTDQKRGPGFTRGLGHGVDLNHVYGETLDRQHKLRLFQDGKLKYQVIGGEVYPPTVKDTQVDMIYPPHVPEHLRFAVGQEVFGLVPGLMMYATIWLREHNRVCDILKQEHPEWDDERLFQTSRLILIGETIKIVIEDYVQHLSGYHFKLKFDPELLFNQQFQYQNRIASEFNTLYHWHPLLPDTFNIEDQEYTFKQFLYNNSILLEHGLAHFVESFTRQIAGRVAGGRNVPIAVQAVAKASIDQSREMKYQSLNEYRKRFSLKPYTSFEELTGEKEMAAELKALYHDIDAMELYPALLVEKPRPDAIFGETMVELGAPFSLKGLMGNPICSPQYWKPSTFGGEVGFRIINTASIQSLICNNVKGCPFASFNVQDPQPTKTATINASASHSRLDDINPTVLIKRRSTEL

Rattus norvegicus [4] = species on record: Rattus norvegicus; experiment: Percent inhibition of analgesic activity in a rat model 4% NaCl-induced abdominal constriction assay at 60 min; type: functional, Abdomen; procedure, shortened: as §1

SMILES | IC50 [1] | Inhibition (Rattus norvegicus [2]) | ID50 [3] | Inhibition (Rattus norvegicus [4])
CS(=O)(=O)c1ccc(-c2cc(-c3ccccc3)oc(=O)c2-c2cccnc2)cc1 | 3.2 µM |  |  | 
Cc1ccc(-c2cc(-c3ccc(S(C)(=O)=O)cc3)c(-c3ccccc3)c(=O)o2)cc1 | > 100 µM |  |  | 
CS(=O)(=O)c1ccc(-c2c(-c3ccccc3)cc(-c3ccc(O)cc3)oc2=O)cc1 | > 100 µM |  |  | 
CS(=O)(=O)c1ccc(-c2cc(-c3ccccc3)oc(=O)c2-c2ccncc2)cc1 | > 100 µM |  |  | 
CCOc1ccc(-c2cc(-c3ccc(S(C)(=O)=O)cc3)c(-c3ccccc3)c(=O)o2)cc1 | 31.6 µM |  |  | 
Cc1ccc(-c2cc(-c3ccccc3)c(-c3ccc(S(C)(=O)=O)cc3)c(=O)o2)cc1 | > 100 µM |  |  | 
COc1ccc(-c2cc(-c3ccc(S(C)(=O)=O)cc3)c(-c3cccnc3)c(=O)o2)cc1 | 0.15 µM |  |  | 
CS(=O)(=O)c1ccc(-c2c(-c3cccnc3)cc(-c3ccccc3)oc2=O)cc1 | 3 µM |  |  | 
COc1ccc(-c2cc(-c3ccc(F)cc3)c(-c3ccc(S(C)(=O)=O)cc3)c(=O)o2)cc1 | 20 µM |  |  | 
CS(=O)(=O)c1ccc(-c2c(-c3ccccc3)cc(-c3ccc(F)cc3)oc2=O)cc1 | > 100 µM |  |  | 
CS(=O)(=O)c1ccc(-c2c(-c3ccccc3)cc(-c3ccccc3)oc2=O)cc1 | > 100 µM |  |  | 
CSc1ccc(-c2cc(-c3ccccc3)c(-c3ccc(N=[N+]=[N-])cc3)c(=O)o2)cc1 | 30 µM |  |  | 
CCOc1ccc(-c2cc(-c3ccc(S(C)(=O)=O)cc3)c(-c3ccc(F)cc3)c(=O)o2)cc1 | 1.07 µM |  |  | 
CS(=O)(=O)c1ccc(-c2cc(-c3ccc(F)cc3)oc(=O)c2-c2ccccc2)cc1 | 11 µM |  |  | 
COc1ccc(-c2cc(-c3ccc(S(C)(=O)=O)cc3)c(-c3ccc(F)cc3)c(=O)o2)cc1 | 10.7 µM |  |  | 
COc1ccc(-c2cc(-c3cccnc3)c(-c3ccc(S(C)(=O)=O)cc3)c(=O)o2)cc1 | 0.44 µM |  |  | 
CCc1ccc(-c2cc(-c3ccccc3)c(-c3ccc(S(C)(=O)=O)cc3)c(=O)o2)cc1 | > 100 µM |  |  | 
CSc1ccc(-c2cc(-c3ccc(S(C)(=O)=O)cc3)c(-c3ccccc3)c(=O)o2)cc1 | 31.2 µM |  |  | 

SMILES | IC50 [1] | Inhibition (Rattus norvegicus [2]) | ID50 [3] | Inhibition (Rattus norvegicus [4])
COc1ccc(-c2cc(-c3ccc(S(C)(=O)=O)cc3)c(-c3ccncc3)c(=O)o2)cc1 | > 100 µM | 58.3% | 21.4 mg/kg | 55%
COc1ccc(-c2cc(-c3ccccc3)c(-c3ccc(S(C)(=O)=O)cc3)c(=O)o2)cc1 | > 100 µM | 37.5% | 19.2 mg/kg | 69%
CCOc1ccc(-c2cc(-c3ccccc3)c(-c3ccc(S(C)(=O)=O)cc3)c(=O)o2)cc1 | > 100 µM | 58.3% | 5.6 mg/kg | 75%
CSc1ccc(-c2cc(-c3ccccc3)c(-c3ccc(S(C)(=O)=O)cc3)c(=O)o2)cc1 | 37.7 µM | 72% | 7.9 mg/kg | 64.7%
CCOc1ccc(-c2cc(-c3ccccc3)c(-c3ccc(N=[N+]=[N-])cc3)c(=O)o2)cc1 | > 100 µM |  |  | 
CCc1ccc(-c2cc(-c3ccc(S(C)(=O)=O)cc3)c(-c3ccccc3)c(=O)o2)cc1 | > 100 µM |  |  | 
COc1ccc(-c2cc(-c3ccccc3)c(-c3ccc(N=[N+]=[N-])cc3)c(=O)o2)cc1 | > 100 µM | 47.2% | 5.6 mg/kg | 55.5%
CSc1ccc(-c2cc(-c3ccc(F)cc3)c(-c3ccc(S(C)(=O)=O)cc3)c(=O)o2)cc1 | > 100 µM |  |  | 
CS(=O)(=O)c1ccc(-c2c(-c3ccccc3)cc(-c3ccc(N)cc3)oc2=O)cc1 | 32.5 µM |  |  | 
CS(=O)(=O)c1ccc(-c2cc(-c3ccc(C(F)(F)F)cc3)oc(=O)c2-c2ccccc2)cc1 | 25.3 µM |  |  | 
Cc1ccc(-c2cc(C(F)(F)F)nn2-c2ccc(S(N)(=O)=O)cc2)cc1 [CELECOXIB] |  | 69.33% |  | 
CCOc1ccc(-c2cc(-c3ccc(F)cc3)c(-c3ccc(S(C)(=O)=O)cc3)c(=O)o2)cc1 | 3.2 µM |  |  | 
CS(=O)(=O)c1ccc(-c2c(-c3ccccc3)cc(-c3ccc([N+](=O)[O-])cc3)oc2=O)cc1 | > 100 µM |  |  | 
CS(=O)(=O)c1ccc(-c2c(-c3ccccc3)cc(-c3ccc(C(F)(F)F)cc3)oc2=O)cc1 | > 100 µM |  |  | 
CS(=O)(=O)c1ccc(-c2cc(-c3ccccc3)c(-c3ccccc3)c(=O)o2)cc1 | > 100 µM |  |  | 
CS(=O)(=O)c1ccc(-c2cc(-c3ccccc3)oc(=O)c2-c2ccccc2)cc1 | > 100 µM |  |  | 
COc1ccc(-c2cc(-c3ccc(S(C)(=O)=O)cc3)c(-c3ccccc3)c(=O)o2)cc1 | 31.5 µM |  |  | 
